Our source for the inhibition in vivo and inhibition values is ChEMBL document CHEMBL1275298, “Synthesis and anti-inflammatory activity evaluation of some novel 6-alkoxy(phenoxy)-[1,2,4]triazolo[3,4-a]phthalazine-3-amine derivatives” (2010).

The structures appear in SMILES notation. The source made the active and inactive calls. The rule behind the calls is not given here.

For test [1], the system named is Mus musculus. As to the kind of experiment: Antiinflammatory activity in mouse assessed as inhibition of xylene-induced ear edema at 100 mg/kg, ip after 0.5 hrs relative to control. Type of test: functional. Particulars: route intraperitoneal. In outline:
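Kunming mice, 20-25 g, 10 per group. Freshly prepared DMSO solution given i.p. at 0.05 mL/20 g; vehicle-only (DMSO) controls. Xylene ear edema test run 0.5 h after dosing; mice killed 30 min after xylene, 7 mm plugs cut from treated and untreated ears, and edema taken as the plug weight difference. Reported as % edema reduction versus vehicle.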

The subject of test [2] is Mus musculus. As to the kind of experiment: Antiinflammatory activity in mouse assessed as inhibition of xylene-induced ear edema at 100 mg/kg, po administered 3 hrs before xylene challenge measured after 3 hrs post dose. Format: functional. In outline: (§1)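 Kunming mice, 20-25 g, 10 per group. Compound homogenized in 0.5% CMC-Na and given orally at 0.2 mL/10 g; vehicle controls got 0.5% CMC-Na. Xylene applied 1, 2, 3, 4, 5 or 24 h after dosing (3 h for 50 and 100 mg/kg). Killed 30 min later; 7 mm ear plugs weighed, treated minus untreated. Result given as % edema reduction versus CMC-Na controls.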

The test system of test [3] is Mus musculus. As to the kind of experiment: Antiinflammatory activity in mouse assessed as inhibition of xylene-induced ear edema at 200 mg/kg, po administered 1 hr before xylene challenge measured after 3 hrs post dose. Type of test: functional. Put shortly:
as §1

In test [4] the test system is Mus musculus. As to the kind of experiment: Antiinflammatory activity in mouse assessed as inhibition of xylene-induced ear edema at 200 mg/kg, po administered 24 hrs before xylene challenge measured after 3 hrs post dose. Format: functional. Put shortly: as §1
The test system of test [5] is Mus musculus. As to the kind of experiment: Antiinflammatory activity in mouse assessed as inhibition of xylene-induced ear edema at 200 mg/kg, po administered 4 hrs before xylene challenge measured after 3 hrs post dose. Type of test: functional. Put shortly: as §1
For test [6], the system named is Mus musculus. As to the kind of experiment: Antiinflammatory activity in mouse assessed as inhibition of xylene-induced ear edema at 200 mg/kg, po administered 2 hrs before xylene challenge measured after 3 hrs post dose. Type of test: functional. Put shortly:
as §1

The test system of test [7] is Mus musculus. As to the kind of experiment: Antiinflammatory activity in mouse assessed as inhibition of xylene-induced ear edema at 200 mg/kg, po administered 5 hrs before xylene challenge measured after 3 hrs post dose. Type of test: functional. In outline: as §1
For test [8], the system named is Mus musculus. As to the kind of experiment: Antiinflammatory activity in mouse assessed as inhibition of xylene-induced ear edema at 200 mg/kg, po administered 3 hrs before xylene challenge measured after 3 hrs post dose. Type of test: functional. In outline:
as §1

Test [9] has as its system Mus musculus. As to the kind of experiment: Antiinflammatory activity in mouse assessed as inhibition of xylene-induced ear edema at 200 mg/kg, po administered 1 to 24 hrs before xylene challenge measured after 4 hrs post dose. Format: functional, organism-based. More on the design: dose 200 mg/kg. In outline: as §1
Test [10] relates to Mus musculus. As to the kind of experiment: Antiinflammatory activity in mouse assessed as inhibition of xylene-induced ear edema at 50 mg/kg, po administered 3 hrs before xylene challenge measured after 3 hrs post dose. Type of test: functional. In outline:
as §1

By inhibition in vivo is commonly meant the percentage by which the read-out fell short of the control. `Nc1nnc2c3ccccc3c(Oc3ccc(Cl)cc3)nn12`: the inhibition in vivo at 100 mg/kg in test [1] was found to be 75%.
The same measure, in the same setting: with `CCCCOc1nn2c(N)nnc2c2ccccc12` the figure was 67.6%; with `Cc1cccc(Oc2nn3c(N)nnc3c3ccccc23)c1`, 68%.
For `Nc1nnc2c3ccccc3c(Oc3ccc(Cl)cc3Cl)nn12`, the inhibition in vivo at 100 mg/kg in test [1] came out at 40.4%.
The same measure, in the same setting: with `Nc1nnc2c3ccccc3c(Oc3ccc(F)cc3)nn12` the figure was 48.8%; with `Nc1nnc2c3ccccc3c(Oc3ccc(Br)cc3)nn12`, 48.4%; with `Nc1ccccc1Oc1nn2c(N)nnc2c2ccccc12`, 38.4%.
The same measure, in the same setting: the value for `Nc1nnc2c3ccccc3c(Oc3cccc(Cl)c3)nn12` was 68.8%.
`CC(C)Cc1ccc(C(C)C(=O)O)cc1` (centres undefined) [IBUPROFEN]: the inhibition in vivo at 100 mg/kg was found to be 26.9% in [2] and 61.2% in [1]. The inhibition in vivo at 200 mg/kg was found to be 29.6% in test [3]; 13.2% in test [4]; 36.3% in test [5]; 38.6% in test [6]; 23.4% in test [7]; 64.6% in test [8].
Turning to `Cc1ccccc1Oc1nn2c(N)nnc2c2ccccc12`, the inhibition in vivo at 100 mg/kg in test [1] turned out to be 68.3%.
With `CCCCCCOc1nn2c(N)nnc2c2ccccc12`, in test [1], the inhibition in vivo at 100 mg/kg is 39.5%.
Turning to `Nc1nnc2c3ccccc3c(Oc3ccccc3)nn12`, the inhibition in vivo at 100 mg/kg in test [1] came out at 55%.
On the same count and under the same terms, with `COc1ccc(Oc2nn3c(N)nnc3c3ccccc23)cc1` the figure was 44%; with `CC(C)Oc1nn2c(N)nnc2c2ccccc12`, 39.4%; with `CCCCCCCOc1nn2c(N)nnc2c2ccccc12`, 65.7%.
With `Nc1cccc(Oc2nn3c(N)nnc3c3ccccc23)c1`, the inhibition in vivo at 100 mg/kg in test [1] is 68%.
In the case of `Cc1ccc(Oc2nn3c(N)nnc3c3ccccc23)cc1`, the inhibition in vivo at 100 mg/kg in test [1] amounted to 52.7%.
With `Nc1nnc2c3ccccc3c(Oc3ccccc3Cl)nn12`, the inhibition in vivo at 100 mg/kg in [2] stood at 46.7%; in [1], 81.2%. The inhibition in vivo at 200 mg/kg in [3] came to 52.7%; in test [4], 8.24%; in test [5] it was 64.1%; in test [6] it was 59%; in [7], 57.2%; in [8], 75%. In test [9], the inhibition entry is “Active”. Further, the inhibition in vivo at 50 mg/kg in test [10] amounted to 30.8%.
For `Nc1ccc(Oc2nn3c(N)nnc3c3ccccc23)cc1`, the inhibition in vivo at 100 mg/kg in test [2] came to 37.9%; in test [1], 83%. Also, the inhibition in vivo at 200 mg/kg was 60.5% in [3]; 18.9% in test [4]; 80.6% in [5]; 81.3% in test [6]; 55.9% in test [7]; 84.3% in [8]. Besides, in test [10], the inhibition in vivo at 50 mg/kg was determined as 22.8%.
Turning to `CCCCCCCCOc1nn2c(N)nnc2c2ccccc12`, in test [1], the inhibition in vivo at 100 mg/kg was 58%.
